# Activity calls are given as the source filed them. No cut-off for these calls is given here.
# Test system: Klebsiella pneumoniae
# Assay: Antimicrobial activity against AmpC producing Klebsiella pneumoniae KLEB 249 incubated for 48 hrs by microdilution broth method
# Type: functional, organism-based
# How it was run: (§1)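 Stocks in DMSO were diluted at least 10-fold into Mueller-Hinton broth, then 2-fold serially diluted in MH from 500 to 15.6 μg/ml. Bacteria were added, with DMSO-only dilution controls, and incubated at 37 °C for 48 h. Growth was scored at 24 and 48 h. MIC was the lowest concentration with no growth. Run in quadruplicate.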
row,SMILES,MIC
1,O=C1CC(Sc2ccccc2)N1C(=O)NCc1ccccc1 (racemic),inactive
2,O=C1CC(Sc2ccccc2F)N1C(=O)NCc1ccccc1 (racemic),inactive
3,O=C1CC(Sc2ccc(F)cc2)N1C(=O)NCc1ccccc1 (racemic),inactive

# Test system: Acinetobacter baumannii
# Assay: Antimicrobial activity against extended spectrum beta-lactamase and carbapenemase producing Acinetobacter baumannii L186 incubated for 48 hrs by microdilution broth method
# Type: functional, organism-based
# How it was run: as §1
row,SMILES,MIC
1,O=C1CC(Sc2ccccc2)N1C(=O)NCc1ccccc1 (racemic),inactive
2,O=C1CC(Sc2ccccc2F)N1C(=O)NCc1ccccc1 (racemic),inactive
3,O=C1CC(Sc2ccc(F)cc2)N1C(=O)NCc1ccccc1 (racemic),inactive

# Test system: Acinetobacter baumannii
# Assay: Antimicrobial activity against extended spectrum beta-lactamase and carbapenemase producing Acinetobacter baumannii L187 incubated for 48 hrs by microdilution broth method
# Type: functional, organism-based
# How it was run: as §1
row,SMILES,MIC
1,O=C1CC(Sc2ccccc2)N1C(=O)NCc1ccccc1 (racemic),inactive
2,O=C1CC(Sc2ccccc2F)N1C(=O)NCc1ccccc1 (racemic),inactive
3,O=C1CC(Sc2ccc(F)cc2)N1C(=O)NCc1ccccc1 (racemic),inactive

# Test system: Stenotrophomonas maltophilia
# Assay: Antimicrobial activity against metallo beta-lactamases producing Stenotrophomonas maltophilia GM24 incubated for 48 hrs by microdilution broth method
# Type: functional, organism-based
# How it was run: as §1
row,SMILES,MIC
1,O=C1CC(Sc2ccccc2)N1C(=O)NCc1ccccc1 (racemic),inactive
2,O=C1CC(Sc2ccccc2F)N1C(=O)NCc1ccccc1 (racemic),inactive
3,O=C1CC(Sc2ccc(F)cc2)N1C(=O)NCc1ccccc1 (racemic),inactive

# Test system: Citrobacter freundii
# Assay: Antimicrobial activity against extended spectrum beta-lactamase producing Citrobacter freundii Citro 314 incubated for 48 hrs by microdilution broth method
# Type: functional, organism-based
# How it was run: as §1
row,SMILES,MIC
1,O=C1CC(Sc2ccccc2)N1C(=O)NCc1ccccc1 (racemic),inactive
2,O=C1CC(Sc2ccccc2F)N1C(=O)NCc1ccccc1 (racemic),inactive
3,O=C1CC(Sc2ccc(F)cc2)N1C(=O)NCc1ccccc1 (racemic),inactive

# Test system: Escherichia coli
# Assay: Antimicrobial activity against broad spectrum beta-lactamase producing Escherichia coli MISC 206 incubated for 48 hrs by microdilution broth method
# Type: functional, organism-based
# How it was run: as §1
row,SMILES,MIC
1,O=C1CC(Sc2ccccc2)N1C(=O)NCc1ccccc1 (racemic),inactive
2,O=C1CC(Sc2ccccc2F)N1C(=O)NCc1ccccc1 (racemic),inactive
3,O=C1CC(Sc2ccc(F)cc2)N1C(=O)NCc1ccccc1 (racemic),inactive

# Test system: Escherichia coli
# Assay: Antimicrobial activity against extended spectrum beta-lactamase and carbapenemase producing Escherichia coli ESBL L109 incubated for 48 hrs by microdilution broth method
# Type: functional, organism-based
# How it was run: as §1
row,SMILES,MIC
1,O=C1CC(Sc2ccccc2)N1C(=O)NCc1ccccc1 (racemic),inactive
2,O=C1CC(Sc2ccccc2F)N1C(=O)NCc1ccccc1 (racemic),inactive
3,O=C1CC(Sc2ccc(F)cc2)N1C(=O)NCc1ccccc1 (racemic),inactive

# Test system: Citrobacter freundii
# Assay: Antimicrobial activity against AmpC producing Citrobacter freundii CITRO 21 incubated for 48 hrs by microdilution broth method
# Type: functional, organism-based
# How it was run: as §1
row,SMILES,MIC
1,O=C1CC(Sc2ccccc2)N1C(=O)NCc1ccccc1 (racemic),inactive
2,O=C1CC(Sc2ccccc2F)N1C(=O)NCc1ccccc1 (racemic),inactive
3,O=C1CC(Sc2ccc(F)cc2)N1C(=O)NCc1ccccc1 (racemic),inactive

# Test system: Klebsiella pneumoniae
# Assay: Antimicrobial activity against extended spectrum beta-lactamase and carbapenemase producing Klebsiella pneumoniae ESBL L174 incubated for 48 hrs by microdilution broth method
# Type: functional, organism-based
# How it was run: as §1
row,SMILES,MIC
1,O=C1CC(Sc2ccccc2)N1C(=O)NCc1ccccc1 (racemic),inactive
2,O=C1CC(Sc2ccccc2F)N1C(=O)NCc1ccccc1 (racemic),inactive
3,O=C1CC(Sc2ccc(F)cc2)N1C(=O)NCc1ccccc1 (racemic),inactive

# Test system: Escherichia coli
# Assay: Antimicrobial activity against broad spectrum beta-lactamase producing Escherichia coli GB 8 incubated for 48 hrs by microdilution broth method
# Type: functional, organism-based
# How it was run: as §1
row,SMILES,MIC
1,O=C1CC(Sc2ccccc2)N1C(=O)NCc1ccccc1 (racemic),inactive
2,O=C1CC(Sc2ccccc2F)N1C(=O)NCc1ccccc1 (racemic),inactive
3,O=C1CC(Sc2ccc(F)cc2)N1C(=O)NCc1ccccc1 (racemic),inactive

# Test system: Enterococcus faecalis
# Assay: Antimicrobial activity against Enterococcus faecalis ATCC 29212 incubated for 48 hrs by microdilution broth method
# Type: functional, organism-based
# How it was run: as §1
row,SMILES,MIC
1,O=C1CC(Sc2ccccc2)N1C(=O)NCc1ccccc1 (racemic),inactive
2,O=C1CC(Sc2ccccc2F)N1C(=O)NCc1ccccc1 (racemic),inactive
3,O=C1CC(Sc2ccc(F)cc2)N1C(=O)NCc1ccccc1 (racemic),inactive

# Test system: Escherichia coli
# Assay: Antimicrobial activity against extended spectrum beta-lactamase and carbapenemase producing Escherichia coli ESBL L108 incubated for 48 hrs by microdilution broth method
# Type: functional, organism-based
# How it was run: as §1
row,SMILES,MIC
1,O=C1CC(Sc2ccccc2)N1C(=O)NCc1ccccc1 (racemic),inactive
2,O=C1CC(Sc2ccccc2F)N1C(=O)NCc1ccccc1 (racemic),inactive
3,O=C1CC(Sc2ccc(F)cc2)N1C(=O)NCc1ccccc1 (racemic),inactive

# Test system: Klebsiella pneumoniae
# Assay: Antimicrobial activity against extended spectrum beta-lactamase and carbapenemase producing Klebsiella pneumoniae KPC L133 incubated for 48 hrs by microdilution broth method
# Type: functional, organism-based
# How it was run: as §1
row,SMILES,MIC
1,O=C1CC(Sc2ccccc2)N1C(=O)NCc1ccccc1 (racemic),inactive
2,O=C1CC(Sc2ccccc2F)N1C(=O)NCc1ccccc1 (racemic),inactive
3,O=C1CC(Sc2ccc(F)cc2)N1C(=O)NCc1ccccc1 (racemic),inactive

# Test system: Klebsiella pneumoniae
# Assay: Antimicrobial activity against AmpC producing Klebsiella pneumoniae MISC 304 incubated for 48 hrs by microdilution broth method
# Type: functional, organism-based
# How it was run: as §1
row,SMILES,MIC
1,O=C1CC(Sc2ccccc2)N1C(=O)NCc1ccccc1 (racemic),inactive
2,O=C1CC(Sc2ccccc2F)N1C(=O)NCc1ccccc1 (racemic),inactive
3,O=C1CC(Sc2ccc(F)cc2)N1C(=O)NCc1ccccc1 (racemic),inactive

# Test system: Moraxella catarrhalis
# Assay: Antimicrobial activity against Moraxella catarrhalis clinical isolates incubated for 48 hrs by microdilution broth method
# Type: functional
# How it was run: as §1
row,SMILES,MIC
1,O=C1CC(Sc2ccccc2)N1C(=O)NCc1ccccc1 (racemic),12.5 µg/mL
2,O=C1CC(Sc2ccccc2F)N1C(=O)NCc1ccccc1 (racemic),25 µg/mL
3,O=C1CC(Sc2ccc(F)cc2)N1C(=O)NCc1ccccc1 (racemic),25 µg/mL

# Test system: Staphylococcus aureus
# Assay: Antimicrobial activity against Staphylococcus aureus ATCC 25923 incubated for 48 hrs by microdilution broth method
# Type: functional, organism-based
# How it was run: as §1
row,SMILES,MIC
1,O=C1CC(Sc2ccccc2)N1C(=O)NCc1ccccc1 (racemic),inactive
2,O=C1CC(Sc2ccccc2F)N1C(=O)NCc1ccccc1 (racemic),inactive
3,O=C1CC(Sc2ccc(F)cc2)N1C(=O)NCc1ccccc1 (racemic),inactive

# Test system: Pseudomonas aeruginosa
# Assay: Antimicrobial activity against Pseudomonas aeruginosa ATCC 27853 incubated for 48 hrs by microdilution broth method
# Type: functional, organism-based
# How it was run: as §1
row,SMILES,MIC
1,O=C1CC(Sc2ccccc2)N1C(=O)NCc1ccccc1 (racemic),inactive
2,O=C1CC(Sc2ccccc2F)N1C(=O)NCc1ccccc1 (racemic),inactive
3,O=C1CC(Sc2ccc(F)cc2)N1C(=O)NCc1ccccc1 (racemic),inactive

# Test system: Escherichia coli
# Assay: Antimicrobial activity against Escherichia coli ATCC 25922 incubated for 48 hrs by microdilution broth method
# Type: functional, organism-based
# How it was run: as §1
row,SMILES,MIC
1,O=C1CC(Sc2ccccc2)N1C(=O)NCc1ccccc1 (racemic),inactive
2,O=C1CC(Sc2ccccc2F)N1C(=O)NCc1ccccc1 (racemic),inactive
3,O=C1CC(Sc2ccc(F)cc2)N1C(=O)NCc1ccccc1 (racemic),inactive

# Test system: Mycobacterium tuberculosis
# Assay: Antimicrobial activity against Mycobacterium tuberculosis H37Rv incubated for 48 hrs by microdilution broth method
# Type: functional
row,SMILES,MIC
1,O=C1CC(Sc2ccccc2)N1C(=O)NCc1ccccc1 (racemic),6.25 µg/mL
2,O=C1CC(Sc2ccccc2F)N1C(=O)NCc1ccccc1 (racemic),3.13 µg/mL
3,O=C1CC(Sc2ccc(F)cc2)N1C(=O)NCc1ccccc1 (racemic),6.25 µg/mL

# Test system: Moraxella catarrhalis
# Assay: Bactericidal activity against Moraxella catarrhalis clinical isolates incubated for 48 hrs by microdilution broth method and standard plating method
# Type: functional
# How it was run: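 Broth microdilution in Mueller-Hinton broth, 2-fold series from 500 to 15.6 μg/ml, with DMSO-only controls, 37 °C for 48 h. Wells showing no growth were plated (10 μL) on MH agar. MBC was the lowest concentration giving no growth on plating. Run in quadruplicate.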
row,SMILES,MBC
1,O=C1CC(Sc2ccccc2)N1C(=O)NCc1ccccc1 (racemic),12.5 µg/mL
2,O=C1CC(Sc2ccccc2F)N1C(=O)NCc1ccccc1 (racemic),50 µg/mL
3,O=C1CC(Sc2ccc(F)cc2)N1C(=O)NCc1ccccc1 (racemic),25 µg/mL

# Test system: Escherichia coli
# Assay: Antimicrobial activity against extended spectrum beta-lactamase producing Escherichia coli MISC 262 incubated for 48 hrs by microdilution broth method
# Type: functional, organism-based
# How it was run: as §1
row,SMILES,MIC
1,O=C1CC(Sc2ccccc2)N1C(=O)NCc1ccccc1 (racemic),inactive
2,O=C1CC(Sc2ccccc2F)N1C(=O)NCc1ccccc1 (racemic),inactive
3,O=C1CC(Sc2ccc(F)cc2)N1C(=O)NCc1ccccc1 (racemic),inactive

# Test system: Acinetobacter baumannii
# Assay: Antimicrobial activity against extended spectrum beta-lactamase and carbapenemase producing Acinetobacter baumannii L185 incubated for 48 hrs by microdilution broth method
# Type: functional, organism-based
# How it was run: as §1
row,SMILES,MIC
1,O=C1CC(Sc2ccccc2)N1C(=O)NCc1ccccc1 (racemic),inactive
2,O=C1CC(Sc2ccccc2F)N1C(=O)NCc1ccccc1 (racemic),inactive
3,O=C1CC(Sc2ccc(F)cc2)N1C(=O)NCc1ccccc1 (racemic),inactive
